Screens (PubChem)
PAFAH1B3 inh = blocks human PAF acetylhydrolase 1B catalytic subunit 3. Q15102. recombinant PAFAH1B3, FP-rhodamine probe, fluorescence polarization. inhibition, % at 3.39 µM. actives 0.28% (n = 340,000);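 active = inhibition above the screen-wide average of all tested compounds plus 3 SD, cut at about 25% in these data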;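 note: 0% = enzyme with DMSO only and 100% = wells lacking PAFAH1B3 protein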
PAFAH2 inh = PAFAH2 (human) inhibition; Q99487; recombinant PAFAH2, FP-rhodamine activity probe, fluorescence polarization; inhibition, % at 3.39 µM; actives 0.99% (n = 340,000);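 active = inhibition above the mean over all tested compounds plus 3 SD, cut at about 30% in these data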;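 note: inhibitors block probe labeling of enzyme so polarization drops; 0% = enzyme with DMSO and 100% = wells lacking PAFAH2 protein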
Apaf-1 inh = blocks human Apaf-1 apoptosome activity. actives 0.71% (n = 330,000). reconstituted apoptosome caspase-3 activity, DEVD-Rh110 fluorescence. inhibition, % at 20 µM. O14727; active = inhibition of at least 40% at 20 µM;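 note: plate controls were DMSO wells for no effect and DEVD-CHO caspase inhibitor wells for full effect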
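Material: reconstituted apoptosome with Apaf-1, cytochrome c, caspase-9, procaspase-3, dATP. Technique: Rh110 fluorescence intensity. Buffer or medium: pH 7.5 Hepes buffer with CHAPS, BSA, DTT. Times: 30 min plus 50 min, RT.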
pPAFAH inh = inhibitors of human plasma PAF acetylhydrolase (pPAFAH); Q13093; recombinant pPAFAH, FP-rhodamine probe fluorescence polarization; inhibition, % at 3.39 µM; actives 1.5% (n = 330,000);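 active = inhibition above the mean inhibition across the screen plus 3 SD, cut at about 25% in these data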;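 note: inhibitors block binding of the rhodamine activity-based probe so polarization drops; 0% = enzyme with DMSO and 100% = wells lacking pPAFAH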
PAFAH1B2 FP inh = PAFAH1B2 (human) inhibition. P68402. recombinant PAFAH1B2, FP-rhodamine activity probe, fluorescence polarization. actives 1.2% (n = 340,000). AID 492953. inhibition, % at 3.39 µM;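 active = inhibition above the mean of all tested compounds plus 3 SD, cut at about 24% in these data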;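 note: 0% = enzyme with DMSO and 100% = wells lacking PAFAH1B2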
PREPL inhibitor = human PREPL enzyme inhibition | recombinant PREPL, fluorescence polarization activity-based probe | Q4J6C6 | inhibition, % at 5.96 µM | actives 0.68% (n = 320,000); in the data active = inhibition above about 43%;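 note: 0% = enzyme with DMSO and 100% = wells lacking enzyme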
Target sequence (Q4J6C6 whole entry, looked up): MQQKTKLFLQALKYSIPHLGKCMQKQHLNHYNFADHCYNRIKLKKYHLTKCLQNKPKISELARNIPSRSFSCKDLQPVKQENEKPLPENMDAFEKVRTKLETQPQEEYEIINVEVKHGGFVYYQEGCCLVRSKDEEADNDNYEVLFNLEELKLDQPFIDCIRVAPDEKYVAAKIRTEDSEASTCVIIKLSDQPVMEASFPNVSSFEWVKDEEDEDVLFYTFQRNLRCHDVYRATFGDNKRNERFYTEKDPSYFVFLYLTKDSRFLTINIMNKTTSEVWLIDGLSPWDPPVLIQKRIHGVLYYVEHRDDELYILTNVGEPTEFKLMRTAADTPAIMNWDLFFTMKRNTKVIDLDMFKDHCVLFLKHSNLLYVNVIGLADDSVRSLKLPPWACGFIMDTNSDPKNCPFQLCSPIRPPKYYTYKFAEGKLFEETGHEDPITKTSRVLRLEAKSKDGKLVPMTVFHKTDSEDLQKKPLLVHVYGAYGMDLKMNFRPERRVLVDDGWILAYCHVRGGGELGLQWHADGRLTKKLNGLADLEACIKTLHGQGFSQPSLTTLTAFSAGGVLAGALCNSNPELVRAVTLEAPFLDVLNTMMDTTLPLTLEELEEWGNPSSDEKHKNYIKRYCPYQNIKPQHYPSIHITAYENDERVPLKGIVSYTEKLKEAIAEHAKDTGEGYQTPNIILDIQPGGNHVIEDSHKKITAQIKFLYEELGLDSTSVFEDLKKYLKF
An asterisk follows results filed as active; . = no result given. Sampled rows, rich in hits. Any-hit rate of the full collection: about 3.5%.

SMILES	PAFAH1B3 inh	PAFAH2 inh	Apaf-1 inh	pPAFAH inh	PAFAH1B2 FP inh	PREPL inhibitor
COc1ccc(CC(=O)NNS(=O)(=O)c2ccccc2[N+](=O)[O-])cc1	0.7	0.6	-4.5	3.0	11.3	-1.7
O=c1[nH]c2c(s1)C(c1ccco1)C1C3CCC(C3)C1S2 (centres undefined)	0.2	11.8	22.8	4.1	57.4*	-1.4
CCOC(=O)c1c(NC(=O)c2ccc(C)cc2)sc2c1CC(C)(C)NC2(C)C	.	.	54.3*	1.4	.	-8.8
CCc1ccccc1NC(=O)CN1CCN(C(=O)CNC(=O)c2ccc(-c3ccccc3)cc2)CC1	7.0	4.3	12.7	3.4	-0.1	-2.2
C1CCCCCC2(CCCCC1)OCC(CN1CCOCC1)O2 (centres undefined)	6.4	9.5	6.6	4.2	26.5*	-3.0
C=CCn1c(SCc2nc3sc(C(=O)O)c(C)c3c(=O)[nH]2)nnc1-c1ccccc1	7.0	-7.8	-3.0	3.3	-1.3	-0.6
O=C(NCC(F)(F)F)c1ccc(S(=O)(=O)Nc2ccccc2N2CCCC2)cc1	4.0	5.0	54.2*	-6.4	3.3	-6.5
COc1ccc(C=Nc2cccnc2N)cc1	7.3	3.7	7.6	27.1*	-2.3	37.2
CC(C)n1cnc2c(Nc3ccc(F)c(Cl)c3)nc(NCCO)nc21	12.5	7.0	4.0	13.1	6.0	19.5
CC1CCCN(C(=O)NC2CC(=O)N(c3ccc4c(c3)OCCO4)C2)C1 (centres undefined)	2.7	3.3	-5.9	4.9	5.7	5.5
CCOc1ccc(NS(=O)(=O)c2ccc(C(=O)NNC(=O)c3ccccc3O)cc2)cc1	0.5	-0.5	4.9	26.1*	3.0	14.1
CC(C)OP(=O)(c1ccc(N(C)C)cc1)C(O)c1cccnc1 (centres undefined)	6.0	10.6	-5.6	-2.5	-3.5	-1.9
Cc1ccccc1OCC(=O)NNC(=S)NC(=O)c1ccccc1[N+](=O)[O-]	0.8	1.5	3.8	9.2	7.9	-4.1
c1ccc2c(c1)[nH]c1ccccc12	8.6	0.6	-2.1	-2.5	24.9*	1.1
O=C(CNC(=O)c1cccc(F)c1)N/N=C/c1cccnc1	3.3	1.8	-7.4	4.0	3.5	-1.7
COc1ccccc1NC(=O)COC(=O)c1ccccc1OCC(=O)Nc1ccc(SC(F)F)cc1	1.3	4.4	3.1	2.7	0.2	-15.6
Cc1ccc(CCNS(=O)(=O)c2ccc3c(c2)C(C)(C)C(=O)N3C)cc1	0.5	-9.0	11.6	25.2*	11.2	-58.2
CC(=O)OCC(=O)Nc1c(C)cccc1C	-2.4	-4.0	5.1	-4.2	-1.9	5.2
Cc1ccc(NC(=O)/C(C#N)=C(\N)C(Cl)(Cl)Cl)nc1	42.6*	41.0*	2.7	5.5	44.9*	22.4
CN(C)c1nc(OCCNC(=O)Nc2ccc(Cl)cc2)nc(N(C)C)n1	6.7	-1.9	-3.6	25.5*	4.0	-9.4
c1ccc2c(Nc3nc(N4CCOCC4)c4ccccc4n3)cccc2c1	5.0	9.2	9.2	1.8	9.7	53.3*
CCCCC(CC)CNC(=O)CN(C)S(=O)(=O)c1cccc2nsnc12 (centres undefined)	8.8	5.8	11.2	2.9	24.6*	-12.2
N#CCc1nc(C(c2ccccc2)c2ccccc2)no1	-7.7	-4.6	27.0	9.2	5.0	-6.0
O=c1cc(O)nc(SCc2ccc(Cl)cc2)[nH]1	11.2	-1.8	-0.6	16.1	56.5*	-4.6
CC(=O)OCC1OC(OCc2cn(C[C@H]3CC[C@H](Cn4cc(COC5OC(COC(C)=O)C(OC(C)=O)C(OC(C)=O)C5OC(C)=O)nn4)O3)nn2)C(OC(C)=O)C(OC(C)=O)C1OC(C)=O (some centres undefined)	-2.7	-4.0	0.5	6.5	-4.9	6.7
SMILES	PAFAH1B3 inh	PAFAH2 inh	Apaf-1 inh	pPAFAH inh	PAFAH1B2 FP inh	PREPL inhibitor
Cc1cccc(NC(=O)NNC(=O)c2cc3ccccc3cc2O)c1C	11.3	5.5	5.2	33.8*	0.4	14.9
Cc1cccn2c(=O)nc(SCC(=O)NCc3ccccc3)nc12	5.5	6.5	-3.1	6.7	-0.2	-5.4
Cc1ccc(S(=O)(=O)N(C)C)cc1NC(=O)COC(=O)CCNS(=O)(=O)c1ccccc1	3.5	4.9	-3.1	.	11.3	.
Cc1ccc(NS(=O)(=O)c2ccc(N/N=C/c3ccncc3)c([N+](=O)[O-])c2)c(C)c1	-6.1	7.0	13.4	23.6	-2.1	12.2
CC(C)(C)c1ccc(C2=CC(c3ccccc3F)n3ncnc3N2)cc1 (centres undefined)	16.5	0.8	21.2	24.4	48.1*	12.5
C=CCn1c(N)c(C(=O)Nc2cccc(C)c2)c2nc3ccccc3nc21	7.4	8.2	47.5*	12.9	-0.1	17.9
CCN1CCN(Cc2ccc(NC(=O)c3cc(NC(=O)c4cncc(-c5ccc(C#N)cc5)c4)cc(OC)c3)cc2C(F)(F)F)CC1	-6.8	-59.3	53.8*	-16.6	-2.4	-14.8
OCC[C@H]1C[C@H](O)[C@@H](O)[C@]2(OCCc3ccccc32)O1	6.7	7.5	-1.5	25.6*	-0.4	7.2
c1ccc(-c2sc3ccccc3c2-c2ccc(OCCN3CCCC3)cc2)cc1	5.2	-1.5	78.0*	6.7	-6.6	1.7
CCOC(=O)c1nnn(-c2nonc2N)c1CSc1ccccn1	8.3	-6.4	1.8	2.1	0.6	5.4
c1ccc(-c2c(-c3ccccc3)n(Cc3ccco3)c3ncnc(NCCCn4ccnc4)c23)cc1	3.1	-0.8	41.6*	20.4	5.2	25.8
CN1C(=O)C(C)(C)c2cc(S(=O)(=O)NCc3ccc(Cl)cc3)ccc21	10.3	6.0	3.0	6.0	6.7	6.9
CC(=O)c1ccc(OC(C)C)c(CSc2nc(O)cc(=O)[nH]2)c1	-4.1	6.8	-9.9	27.9*	4.3	14.4
COc1ccc(C[C@H]2CN3C(=NC[C@@H]3Cc3ccccc3)N2CCNC(=O)CCC2CCCCC2)cc1	12.2	2.0	51.7*	-3.9	0.0	20.5
CCCNc1sc(S(=O)(=O)CCC)nc1S(=O)(=O)c1ccc(C)cc1	7.8	3.1	18.9	-0.3	-0.2	1.9
CCc1ccc(NC(=O)NNC(=O)c2cc3ccccc3cc2O)cc1	13.4	-19.1	9.8	32.9*	8.3	10.3
CCNc1nc(Oc2ccc(OC)cc2)cc(C(F)(F)F)n1	8.4	7.1	8.8	33.2*	-1.8	3.1
COc1ccc(-c2cc(-c3ccco3)[nH]c(=O)c2C#N)cc1	5.2	19.3	-9.0	29.8*	6.1	10.7
CCOC(=O)Cc1c(C)nc2c(C#N)c[nH]n2c1=O	13.0	5.2	-1.1	5.7	4.3	20.0
CCN(C(=O)c1cc(S(=O)(=O)N2CCOCC2)cn1C)c1cccc(C)c1	-2.7	7.0	1.1	6.2	6.2	19.9
Cc1ccc(Oc2ccc(S(=O)(=O)Nc3ccc(C(=O)O)cc3)cc2)cc1	0.4	-2.6	-1.9	29.1*	7.0	1.0
COc1ccc(CNC(=O)Cc2c(C(=O)O)[nH]c3ccccc23)cc1	11.8	4.9	0.9	-3.3	25.4*	19.8
